Source: ChEMBL document CHEMBL4665734, “Optimization of globomycin analogs as novel gram-negative antibiotics” (Bioorg Med Chem Lett, 2020)
≈ marks a conversion by molar mass, not a printed value. Starred links: 1 amine or outer side, 2 acyl side, 3 side chain; linkers in the order of their positions; H or OH if unused. Non-standard residues stand in square brackets, D forms with d. Residues, ends and D or L forms follow the SMILES beside them. *: point of attachment. X6 = C[C@H](CO[C@H](CC1C[C@H]2CC[C@@H](C1)C2)[C@@H](C)C(=O)[*:2])N[*:1]; dAlaψ(CH2NBu)Nle = CCCC[C@@H](C(=O)[*:2])N(CCCC)C[C@@H](C)N[*:1]; X3 = C[C@H](CO[C@H](CC1CC2(CCC2)C1)[C@@H](C)C(=O)[*:2])N[*:1]; X9 = CCCCCC[C@@H](OCCN[*:1])[C@@H](C)C(=O)[*:2]; Cyclobutyl(trans-3-NH2) = N[C@H]1C[C@H](*)C1; X4 = CCCCCCN(CCN[*:1])[C@@H](C)C(=O)[*:2]; Gly(cHept) = N[C@H](C(=O)O)C1CCCCCC1; aThr = C[C@H](O)[C@H](N)C(=O)O; NMeL = CN[C@@H](CC(C)C)C(=O)O; Chg = N[C@H](C(=O)O)C1CCCCC1; NMeNva = CCC[C@H](NC)C(=O)O; Dap = NC[C@H](N)C(=O)O

How the values were obtained:
[1] = Clearance in mouse liver microsomes; assay type: ADME, Microsome
Method in brief: (§1)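 Intrinsic clearance in rat or mouse liver microsomes, expressed in mL/min/kg.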

Escherichia coli CFT073 = assay: Inhibition of LspA in wild type Escherichia coli CFT073 assessed as inhibition of bacterial growth
Method in brief: (§2)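 Read-out is the minimum inhibitory concentration, reported in µM.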

Klebsiella pneumoniae = assay: Inhibition of LspA in Klebsiella pneumoniae assessed as inhibition of bacterial growth
[2] = Half life in iv dosed mouse; assay type: ADME, organism-based; settings: in vivo
Enterobacter cloacae = assay: Inhibition of LspA in Enterobacter cloacae assessed as inhibition of bacterial growth
[3] = Protein binding in mouse plasma; assay type: ADME, cell-free; settings: for fraction unbound: read-out: PPB (converted)
Pseudomonas aeruginosa = assay: Inhibition of LspA in Pseudomonas aeruginosa assessed as inhibition of bacterial growth
[4] = Stability of the compound in mouse plasma assessed as parent compound remaining after 24 hrs; assay type: ADME, cell-free; settings: read-out: Stabilty
Method in brief: (§3)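 Test compound incubated for 24 hour in human, rat or mouse plasma. Stability is reported as the percentage of parent compound remaining.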

[5] = Stability of the compound in human plasma assessed as parent compound remaining after 24 hrs; assay type: ADME, cell-free; settings: read-out: Stabilty; method in brief: as §3
[6] = Lipophilicity, logD of the compound at pH 7.4; settings: buffer, pH 7.4, logD
[7] = Growth inhibition of Staphylococcus aureus USA300
[8] = Stability of the compound in rat plasma assessed as parent compound remaining after 24 hrs; assay type: ADME, cell-free; settings: read-out: Stabilty; method in brief: as §3
[9] = Clearance in rat liver microsomes; assay type: ADME, Microsome; method in brief: as §1
[10] = Clearance in iv dosed rat; assay type: ADME, organism-based; settings: in vivo
[11] = Clearance in iv dosed mouse; assay type: ADME, organism-based; settings: in vivo
[12] = Half life in iv dosed rat; assay type: ADME, organism-based; settings: in vivo
[13] = Protein binding in rat plasma; assay type: ADME, cell-free; settings: for fraction unbound: read-out: PPB (converted)
Acinetobacter baumannii = assay: Inhibition of LspA in Acinetobacter baumannii assessed as inhibition of bacterial growth
Escherichia coli = assay: Inhibition of LspA in Escherichia coli CFT073imp4213 harboring outer membrane-permeable mutant assessed as inhibition of bacterial growth; method in brief: as §2
[14] = Stability of the compound in mouse plasma assessed as parent compound remaining after 6 hrs; assay type: ADME, cell-free; settings: read-out: Stabilty
Method in brief: (§4)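 Test compound incubated for 6 hour in human or mouse plasma. Stability is reported as the percentage of parent compound remaining.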

[15] = Stability of the compound in human plasma assessed as parent compound remaining after 6 hrs; assay type: ADME, cell-free; settings: read-out: Stabilty; method in brief: as §4
Jurkat = assay: Cytotoxicity against human Jurkat cells; assay type: cell-based
Method in brief: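 Jurkat cell growth assay. Result reported as antiproliferative EC50.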

[16] = Stability in mouse plasma assessed as esterase-mediated compound hydrolysis by measuring parent compound remaining after 6 hrs; assay type: ADME, cell-free; settings: read-out: Stabilty; method in brief: as §4

| SMILES | CLhep predicted [1] [mL/min/kg] | MIC (Escherichia coli CFT073) [µM] | MIC (Klebsiella pneumoniae) [µM] | half-life [2] [h] | MIC (Enterobacter cloacae) [µM] | fraction unbound [3] | MIC (Pseudomonas aeruginosa) [µM] | remaining at 24 h [4] [%] | remaining at 24 h [5] [%] | logD [6] | remaining at 24 h [8] [%] | CLhep predicted [9] [mL/min/kg] | clearance [10] [mL/min/kg] | clearance [11] [mL/min/kg] | half-life [12] [h] | fraction unbound [13] | MIC (Acinetobacter baumannii) [µM] | MIC [7] [µM] | MIC (Escherichia coli) [µM] | EC50 (Jurkat) [µM] | further results |
| --- | --- | --- | --- | --- | --- | --- | --- | --- | --- | --- | --- | --- | --- | --- | --- | --- | --- | --- | --- | --- | --- |
| CCCC[C@H]1C(=O)N(C)[C@@H](CC(C)C)C(=O)N[C@@H](C2CCCCC2)C(=O)N[C@@H](CN)C(=O)N[C@@H]([C@H](C)O)C(=O)N[C@H](C)CN1CCCC (cyclo([Chg][Dap][aThr][dAlaψ(CH2NBu)Nle][NMeL])) | 77 | 1.6 (≈ 1.09 µg/mL) |  |  |  | 0.004 |  | 89 | 97 | 3.4 | 102 | 27 | 53 |  | 2.6 | 0.005 |  | 71 (≈ 48.3 µg/mL) | 0.017 (≈ 0.0116 µg/mL) |  |  |
| CCCCCC[C@H]1OCCNC(=O)[C@H]([C@H](C)O)NC(=O)[C@H](CN)NC(=O)[C@H](C2CCCCC2)NC(=O)[C@H](CC(C)C)N(C)C(=O)[C@@H]1C (cyclo([Chg][Dap][aThr][X9][NMeL])) |  | 8.7 (≈ 5.8 µg/mL) |  |  |  |  |  |  |  |  |  |  |  |  |  |  |  | 100 (≈ 66.7 µg/mL) | 0.14 (≈ 0.0934 µg/mL) |  | remaining at 6 h [14]: 96%; remaining at 6 h [15]: 99% |
| CCCCCC[C@H]1OC(=O)CNC(=O)[C@H]([C@H](C)O)NC(=O)[C@H](CO)NC(=O)[C@H]([C@H](C)CC)NC(=O)[C@H](CC(C)C)N(C)C(=O)[C@@H]1C | 81 | 44 (≈ 28.9 µg/mL) | > 100 | 0.3 | 100 (≈ 65.6 µg/mL) |  | > 100 | 2 | 100 | 3.1 | 1 | 37 |  | 286 |  |  | > 100 | > 100 | 0.25 (≈ 0.164 µg/mL) | > 50 | remaining at 6 h [16]: 49%; Stabilty [3]: Unstable; Stabilty [13]: Unstable |

The next lines start with results.

| CLhep predicted [1] [mL/min/kg] | MIC (Escherichia coli CFT073) [µM] | MIC (Klebsiella pneumoniae) [µM] | half-life [2] [h] | MIC (Enterobacter cloacae) [µM] | fraction unbound [3] | MIC (Pseudomonas aeruginosa) [µM] | remaining at 24 h [4] [%] | remaining at 24 h [5] [%] | logD [6] | remaining at 24 h [8] [%] | CLhep predicted [9] [mL/min/kg] | clearance [10] [mL/min/kg] | clearance [11] [mL/min/kg] | half-life [12] [h] | fraction unbound [13] | MIC (Acinetobacter baumannii) [µM] | SMILES | MIC [7] [µM] | MIC (Escherichia coli) [µM] | EC50 (Jurkat) [µM] | further results |
| --- | --- | --- | --- | --- | --- | --- | --- | --- | --- | --- | --- | --- | --- | --- | --- | --- | --- | --- | --- | --- | --- |
| 48 | 2.2 (≈ 1.67 µg/mL) | 8.8 (≈ 6.69 µg/mL) | 4 | 6.3 (≈ 4.79 µg/mL) | 0.007 | 71 (≈ 54 µg/mL) | 84 | 103 | 2.2 | 90 | 28 | 40 | 11 | 3.2 | 0.022 | 18 (≈ 13.7 µg/mL) | CCC[C@H]1C(=O)N[C@@H](C2CCCCCC2)C(=O)N[C@@H](CN)C(=O)N[C@@H](CO[C@H]2C[C@H](N)C2)C(=O)N[C@H](C)CO[C@H](CC2CC3(CCC3)C2)[C@@H](C)C(=O)N1C (cyclo([Dap]S(Cyclobutyl(trans-3-NH2))[X3][NMeNva][Gly(cHept)])) | 25 (≈ 19 µg/mL) |  |  |  |
| 41 | 0.78 (≈ 0.604 µg/mL) | 8.8 (≈ 6.81 µg/mL) | 2.1 | 3.1 (≈ 2.4 µg/mL) | 0.003 | 100 (≈ 77.4 µg/mL) | 95 | 99 | 1.7 | 94 | 21 | 15 | 17 | 5.8 | 0.026 | 25 (≈ 19.4 µg/mL) | CCC[C@H]1C(=O)N[C@@H](C2CCCCCC2)C(=O)N[C@@H](CN)C(=O)N[C@@H](CO[C@H]2C[C@H](N)C2)C(=O)N[C@H](C)CO[C@H](CC2C[C@H]3CC[C@@H](C2)C3)[C@@H](C)C(=O)N1C (stereo partly drawn) (cyclo([Dap]S(Cyclobutyl(trans-3-NH2))[X6][NMeNva][Gly(cHept)])) | 50 (≈ 38.7 µg/mL) |  | > 100 |  |
| 34 | 6.3 (≈ 4.45 µg/mL) | 100 (≈ 70.7 µg/mL) |  |  | 0.03 | > 100 | 95 | 110 | 1 | 60 | 26 | 8.7 |  | 1.6 | 0.043 | > 100 | CCCCCCN1CCNC(=O)[C@H](CO[C@H]2C[C@H](N)C2)NC(=O)[C@H](CN)NC(=O)[C@H](C2CCCCC2)NC(=O)[C@H](CC(C)C)N(C)C(=O)[C@@H]1C (cyclo([Chg][Dap]S(Cyclobutyl(trans-3-NH2))[X4][NMeL])) | 100 (≈ 70.7 µg/mL) |  | > 100 |  |
| 32 | 6.3 (≈ 4.54 µg/mL) | 25 (≈ 18 µg/mL) |  |  | 0.026 | 100 (≈ 72.1 µg/mL) | 55 | 105 | 1.5 | 58 | < 6.1 | 24 |  | 6.8 | 0.047 | 25 (≈ 18 µg/mL) | CCCC[C@H]1C(=O)N(C)[C@@H](CCC)C(=O)N[C@@H](C2CCCCC2)C(=O)N[C@@H](CN)C(=O)N[C@@H](CO[C@H]2C[C@H](N)C2)C(=O)N[C@H](C)CN1CCCC (cyclo([Chg][Dap]S(Cyclobutyl(trans-3-NH2))[dAlaψ(CH2NBu)Nle][NMeNva])) | 50 (≈ 36.1 µg/mL) |  |  |  |
